# Experimental data of several laboratories.
# Each line is one published result; the experiments were not run side by side.
# Target: Carbonic anhydrase 1 (CA1, Homo sapiens, UniProt P00915)
# Read-out: enzyme activity
# Action: inhibitor
Compound,technique,Ki
OCCOCCN1CCN(C(c2ccccc2)c2ccc(Cl)cc2)CC1 (centres unmarked),,10.3 µM
COc1ccc(OC(=O)c2ccc(=O)oc2)cc1,stopped-flow,> 100 µM
CC1(C)CCN(CC(=O)Nc2nnc(S(N)(=O)=O)s2)CC1,stopped-flow,0.0541 µM
CN1CCC(=C2c3ccccc3CC(=O)c3sccc32)CC1,,6.98 µM
CC(C)(C)CCC(=O)Nc1nnc(S(N)(=O)=O)s1,stopped-flow,0.267 µM
O=C(OCc1cn(-c2ccc(Cl)cc2)nn1)c1ccc(=O)oc1,stopped-flow,> 100 µM
CC[C@H]1OC(=O)[C@H](C)[C@@H](O[C@H]2C[C@@](C)(OC)[C@@H](O)[C@H](C)O2)[C@H](C)[C@@H](O[C@@H]2O[C@H](C)C[C@H](N(C)C)[C@H]2O)[C@](C)(O)C[C@@H](C)CN(C)[C@H](C)[C@@H](O)[C@]1(C)O,,10.2 µM
CC1CCCCC1OC(=O)c1ccc(=O)oc1 (centres unmarked),stopped-flow,> 100 µM
CC(C)[C@H](N)C(=O)OCCOCn1cnc2c(=O)[nH]c(N)nc21,,8.7 µM
NS(=O)(=O)c1nnc(NC(=O)CCC2CCCCO2)s1 (centres unmarked),stopped-flow,0.75 µM
Cc1cc(=O)oc2cc(OCCCCSC#N)ccc12,stopped-flow,> 100 µM
C[n+]1cc(C(=O)[O-])ccc1O,stopped-flow,> 100 µM
N#CSCc1cc(=O)oc2cc(O)ccc12,stopped-flow,> 100 µM
C[C@H]1CCC[C@H](C(=O)Nc2nnc(S(N)(=O)=O)s2)C1 (racemic),stopped-flow,0.0639 µM
CN(C)CCC(c1ccccc1)c1ccccn1 (centres unmarked),,13.9 µM
NCCCC(=O)Nc1nnc(S(N)(=O)=O)s1,stopped-flow,0.155 µM
C#CCNC(=O)c1ccc(=O)oc1,stopped-flow,> 100 µM
Cn1cnc([N+](=O)[O-])c1Sc1ncnc2nc[nH]c12,,12.4 µM
O=C(OCc1cn(-c2ccccc2)nn1)c1ccc(=O)oc1,stopped-flow,> 100 µM
CC(C(=O)Nc1nnc(S(N)(=O)=O)s1)C1CCCCC1 (centres unmarked),stopped-flow,0.0475 µM
